Screens: PubChem BioAssay, Broad Institute
This is one part of a sample in which hits are shown more often than they occur.
CDK5 p35 inh: CDK5/p35 (human) kinase inhibition; Recombinant CDK5/p35, ADP-Glo luminescence, 60 min; inhibition, % at 10 µM; 330,000 tested, 0.01% active; AID 488839;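 active means highest replicate inhibition of at least 50% and at least 75% of replicates reaching 50%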
GSK3beta inhib: inhibitors of human GSK3beta kinase. GST-GSK3beta kinase, ADP-Glo luminescence, 60 min; stronger effect = lower value. P49841. AID 2097. 300,000 tested, 0.038% active. activity score (negative = inhibition), % at 10 µM;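 active means more than half of replicate wells score below -50%, meaning over 50% inhibition versus plate controls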
Target sequence (P49841 whole entry, looked up): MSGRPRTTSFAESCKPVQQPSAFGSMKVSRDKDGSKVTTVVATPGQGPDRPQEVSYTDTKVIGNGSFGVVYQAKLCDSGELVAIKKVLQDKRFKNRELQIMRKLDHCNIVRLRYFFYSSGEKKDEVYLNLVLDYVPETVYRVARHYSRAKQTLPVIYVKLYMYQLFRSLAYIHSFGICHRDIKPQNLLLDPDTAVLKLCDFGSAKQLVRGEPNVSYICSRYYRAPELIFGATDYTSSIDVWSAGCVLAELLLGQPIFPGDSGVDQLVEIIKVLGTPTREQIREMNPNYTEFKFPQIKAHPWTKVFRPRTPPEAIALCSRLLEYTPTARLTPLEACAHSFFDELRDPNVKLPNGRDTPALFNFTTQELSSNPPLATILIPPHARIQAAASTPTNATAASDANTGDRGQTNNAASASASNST
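test system = GST-tagged human GSK3beta kinase, cell-free | reagent = 25 µM ATP with peptide substrate | dosing = one dose of 10 µM per compound | schedule = 60 min reaction, RT | detection = luminescent ADP-Glo measurement of ADP formed | control set = DMSO neutral wells and GW8510 at 20 µM as positive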
STK33 kinase inh: human STK33 kinase inhibition | inhibition, % at 10 µM | purified STK33, MBP phosphorylation, ADP-Glo luminescence | Q9BYT3 | AID 2661 | 320,000 tested, 0.073% active;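 active means inhibition at or above 25%, using the most active replicate where run in duplicate; inactive means inhibition below 25%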
Dyrk1A ADPGlo: inhibitors of rat Dyrk1A kinase; ADP-Glo luminescence, NFATc1 peptide; 310,000 tested, 0.43% active; inhibition, % at 12.5 µM; AID 504441; in the data active means inhibition above about 50%
GSK3A inh: inhibitors of human GSK-3 alpha kinase | P49840 | ADP-Glo luminescence, 60 min | inhibition, % at 10 µM | 320,000 tested, 0.1% active | AID 2650;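 active means more than half of replicates show inhibition above 20%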;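 further: GST-tagged GSK-3 alpha with peptide substrate and 25 µM ATP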
Large screens that a line does not name were inactive.

N#Cc1ccc(NC(=O)COc2ccc(-n3cnnn3)cc2)cc1	none (no result: GSK3beta inhib)
COc1ccc(CNc2nc3ccccc3s2)cc1OC	STK33 kinase inh 89
Cc1cccc(N2N=C(C(=O)O)CCC2=O)c1	none
COc1ccc(N2CSC3=C(C#N)C(c4cccs4)CC(=O)N3C2)cc1 (stereo not drawn)	GSK3A inh 91
O=C(Nc1ccccc1)Nc1ccncc1	none
O=c1[nH][nH]c(C(F)(F)F)c1/C=N/N1CCOCC1	none
CCOC(=O)CSc1n[nH]c(NC(=O)c2cccc(C(F)(F)F)c2)n1	none
c1ccc(CNc2ncnc3scc(-c4cccs4)c23)nc1	GSK3A inh 57
Cc1[nH]nc2c1C(c1ccsc1)C1=C(CC(C)(C)CC1=O)N2 (stereo not drawn)	GSK3beta inhib -77, GSK3A inh 84
Cc1c(C(=O)OCC(=O)N2C(C)CCCC2C)oc2ccccc12 (stereo not drawn)	none
CC1(C)CC(=O)C=C(Nc2cc(-c3ccccc3)[nH]n2)C1	GSK3beta inhib -54
Cc1[nH]nc2c1C(c1ccc(O)cc1)C1=C(CC(C)(C)CC1=O)N2 (stereo not drawn)	GSK3beta inhib -74, GSK3A inh 86
CCc1ccc(C2CC(=O)N3CN(c4ccccc4)CSC3=C2C#N)cc1 (stereo not drawn)	none
O=C(Nc1nccs1)c1ccc(N2CCOCC2)c([N+](=O)[O-])c1	STK33 kinase inh 26
COc1ccccc1CN1CC(C(=O)NCc2cc(F)ccc2C)CCC1=O (stereo not drawn)	none (no result: STK33 kinase inh, GSK3A inh)
O=C(CSc1nnc(-c2ccc(O)cc2)o1)Nc1ccccc1	GSK3A inh 52 (no result: GSK3beta inhib)
O=C(O)CN1C(=O)/C(=C/c2ccccc2Br)Oc2ccccc21	none
COc1ccccc1N1CCN(C(=O)CCNC(=O)c2ccco2)CC1	none (no result: GSK3beta inhib, Dyrk1A ADPGlo)
CC(CCC(C)C(C)(C)C)[C@@H]1CC[C@H]2C3C[C@H](OS(O)(=S)=S)[C@H]4C[C@H](OS(O)(=S)=S)[C@@H](OS(O)(=S)=S)C[C@]4(C)[C@H]3CC[C@]12C (stereo partly drawn) (tested in a mixture with another compound)	CDK5 p35 inh 80, Dyrk1A ADPGlo 70 (no result: GSK3beta inhib)
CCOc1ccccc1C(=O)Nc1cc(Cl)ccc1O	STK33 kinase inh 26
CC(=O)Nc1c(I)c(C(=O)N[C@H]2C(O)O[C@H](CO)[C@@H](O)[C@@H]2O)c(I)c(N(C)C(C)=O)c1I (stereo partly drawn)	none (no result: GSK3beta inhib)
CCC(C)N=Cc1c(Nc2ccccc2)nc2c(C)cccn2c1=O (stereo not drawn)	none
CCN1CCN(c2cc(C)c3cc(NC(=O)c4ccncc4)ccc3n2)CC1	none
O=C(O)Cn1cc(/C=N/Nc2ccc([N+](=O)[O-])cn2)c2ccccc21	GSK3A inh 63
O=c1c2c([nH]c3ccc(Br)cc13)CCCC2	none
COc1cccc(CCNC(=O)c2ccc(OC)c(OC3CCN(C(C)C)CC3)c2)c1	none
O=C(N/N=C/c1ccccn1)c1sc2ccccc2c1Cl	Dyrk1A ADPGlo 64
O=C1CCc2ccc(NC(=O)C3CC3)cc2N1	none
COc1cc(/C=N/Nc2ccc(C(F)(F)F)cn2)cc(OC)c1O	none (no result: STK33 kinase inh, GSK3A inh)
CC(C)NCc1c(O)c(Br)cc2oc3c(c12)CCCC3	none (no result: GSK3beta inhib, STK33 kinase inh, GSK3A inh)
O=c1[nH]c2c(s1)C(c1ccc(O)cc1)C1C3CCC(C3)C1S2 (stereo not drawn)	GSK3A inh 75
O=C(NCCC(=O)N1CCN(Cc2c(F)cccc2Cl)CC1)c1ccc(Cl)cc1	none (no result: GSK3beta inhib, Dyrk1A ADPGlo)
O=c1[nH]c2c(s1)C(c1cccnc1)C1C3CCC(C3)C1S2 (stereo not drawn)	none
O=c1ccc2cc3c([nH]c4ccc(Br)cc43)oc-2c1O	STK33 kinase inh 39, Dyrk1A ADPGlo 71
N#CC1=C2SCN(c3ccc(F)cc3)CN2C(=O)CC1c1cccc(F)c1 (stereo not drawn)	GSK3A inh 56
COc1ccccc1C(=O)Nc1cc(Cl)ccc1O	none
COc1ccc2[nH]c3c(c2c1)CCN1C(=O)C(CC(=O)NC(C)(C)C)C[C@H](C(=O)N2CCCCC2)[C@@]31C (stereo partly drawn)	none (no result: GSK3beta inhib, STK33 kinase inh, GSK3A inh)
NCCCNc1nc(N)c([N+](=O)[O-])c(NC2CCCCC2)n1	GSK3A inh 73
O=c1c(/C=N/O)c(Nc2ccccc2)nc2ccccn12	STK33 kinase inh 57 (no result: Dyrk1A ADPGlo)
Cc1c(C(=O)OCC(=O)N2c3ccccc3CC2C)oc2ccccc12 (stereo not drawn)	STK33 kinase inh 33
O=C1NCCCc2c1oc1cc(Br)c(O)c(Br)c21	Dyrk1A ADPGlo 66
CCN1CCN(c2cc(C)c3cc(NC(=O)c4ccc(Br)o4)ccc3n2)CC1	STK33 kinase inh 29
Cc1cccc(-n2ncc3c(=O)[nH]c(SCC(=O)N4CC(=O)Nc5ccccc54)nc32)c1	none (no result: GSK3beta inhib)
Nc1ncnc2c1c(-c1ccc(Oc3ccccc3)cc1)cn2C1CCCC1	none (no result: GSK3beta inhib)
Cc1ccc(C2C3=C(CC(C)(C)CC3=O)Nc3[nH]c(=S)[nH]c(=O)c32)cc1 (stereo not drawn)	none (no result: GSK3A inh)
COc1cccc(C2C3=C(CC(C)(C)CC3=O)Nc3n[nH]c(C)c32)c1 (stereo not drawn)	GSK3beta inhib -86, GSK3A inh 78
CN(C)C=NC1=NN(c2cccc(C(F)(F)F)c2)CC1	none (no result: GSK3A inh)
O=[N+]([O-])c1c(-c2cn[nH]c2)n[nH]c1-c1cn[nH]c1	GSK3A inh 67
O=C(O)c1cc(-c2ccc(/C=N/Nc3ccc([N+](=O)[O-])cn3)o2)ccc1Cl	GSK3beta inhib -63 (no result: STK33 kinase inh, GSK3A inh)
CC(OC(=O)CCCN=C1NS(=O)(=O)c2ccccc21)C(=O)Nc1ccc(F)cc1Cl (stereo not drawn)	none
O=C(NCC(c1ccco1)N1CCc2ccccc21)C(=O)Nc1ccc(F)cc1F (stereo not drawn)	none
CCn1c(=S)sc2c(=O)n(CC(=O)NCCCc3ccccc3)c(C)nc21	none
CCOC(=O)c1cnc2ccc(Cl)cc2c1N1CCN(C)CC1	GSK3A inh 64
Nc1nc(-c2ccccc2)[nH]c(=O)c1N	Dyrk1A ADPGlo 75
COc1ccc(C2C3=C(CC(C)(C)CC3=O)Nc3n[nH]c(C)c32)cc1 (stereo not drawn)	none
Nc1[nH]nc2nc(-c3ccccc3)[nH]c(=O)c12	none
COC(C)c1oc2c(C)c3oc(=O)cc(C)c3cc2c1C (stereo not drawn)	none
Oc1ccc(/C=N/Nc2ccc(C(F)(F)F)cn2)cc1	STK33 kinase inh 31 (no result: Dyrk1A ADPGlo)
O=C(Nc1ccncc1)Nc1ccccn1	GSK3beta inhib -62, GSK3A inh 72
Cc1cc(C)cc(OCC(=O)Nc2ccc3c(c2)OCO3)c1	none
Cc1ccc(N2CC(C(=O)Nc3ncc([N+](=O)[O-])s3)CC2=O)cc1 (stereo not drawn)	GSK3A inh 51
CN1CCN(C=NC2=NN(c3cccc(C(F)(F)F)c3)CC2)CC1	STK33 kinase inh 30
O=C(Nc1ccc2c(c1)CCC2)Nc1ccccc1F	none
COc1ccccc1N1CCN(C2CCN(C(=O)COc3cccc(C)c3)CC2)CC1	none
